Paper PMC10754386 (Acta physiologica (Oxford, England), 2022)

Legend:
NCD-WT mice = experiment: Liver glycogen content in NCD-WT mice; type: in vivo, mouse
CST-KO mice = experiment: Liver glycogen content in NCD-CST-KO mice; type: in vivo, mouse; conditions: fed state, insulin 30 min, Figure 4B
IR, IRS-1, mTOR, AKT = experiment: Immunoblotting of phosphorylation signals in primary hepatocytes; type: cell-based, mouse; conditions: cultured hepatocytes; immunoblot; n = 3; Figure 6A–D
mice = experiment: Plasma counterregulatory hormones; type: in vivo, mouse; conditions: NCD-WT mice; acute insulin for 30 minutes; n = 7; Figure 2B,C
PI3-kinase = experiment: PI-3-kinase activity in anti-p85 immunoprecipitates of hepatocytes; type: cell-based, mouse; conditions: CST 100 nM for 1 hour, insulin 10 nM for 10 minutes, Figure 6E
Outline: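 Mouse hepatocytes were left untreated or exposed to CST (100 nM, 1 hr) or insulin (10 nM, 10 min), then lysed. Anti-p85 immunoprecipitates were washed and assayed with phosphatidylinositol substrate and γ-32P-ATP. Labelled lipids were extracted, mixed with reference lipids and separated by TLC (CHCl3–MeOH–H2O–NH4OH (25%), 45:35:8.5:1.5). PI3P was detected by autoradiography.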

GSK-3β = experiment: Immunoblotting of GSK-3β in liver; type: in vivo, mouse; conditions: liver of fasted NCD-WT and DIO-WT mice; immunoblot; n = 4; Figure 9A,B

insulin was tested, and the “effect on liver glycogen level” value (NCD-WT mice; fasted NCD-WT mice, insulin 30 minutes, CST 2 μg/g body weight acute (1 hour) and chronic (10–15 days), Figure 1A,C,D) was “restored glycogen level”, the “fold increase in hepatic glycogen content” value (NCD-WT mice; fasted lean mice, CST or insulin alone) was “> fivefold” and the “effect on hepatic glycogen content” value (CST-KO mice) was “failed to increase”. For the same substance, the “effect on tyrosine phosphorylation of IR and IRS-1” value (IR, IRS-1, mTOR, AKT) was “stimulated tyrosine phosphorylation”, the “effect on plasma noradrenaline and adrenaline levels” value (mice) was “raised plasma noradrenaline and adrenaline levels only in the fasted state” and the “effect on PI3-kinase activity (PI3P formation)” value (PI3-kinase) was “stimulated PI3-kinase activity”. For the same substance, the “effect on GSK-3β Ser9 phosphorylation” value (GSK-3β) was “increased GSK-3β Ser9 phosphorylation”.
